Results from ChEMBL document CHEMBL4385635, “Styryl quinazolinones and its ethynyl derivatives induce myeloid differentiation” (Bioorg Med Chem Lett, 2019).
Active and inactive are the calls of the source. The rule behind the calls is not given here.

Tests used:
HL-60 [1] = assay: Induction of differentiation of human HL60 cells assessed as morphological changes at 3 uM after 7 days by NBT reduction assay; format: functional
Outline: (§1)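 HL-60 cells were screened for differentiation by Wright-Giemsa morphology and NBT reduction, and apoptosis was scored alongside. Controls were 0.1% DMSO as vehicle and ATRA at 1 μM as positive. Each result was graded on a semiquantitative scale (−, ±, + to +++).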

HL-60 [2] = assay: Induction of apoptosis in human HL60 cells at 10 uM after 7 days; format: functional
Outline: (§2)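 Apoptosis in compound-treated HL-60 cells was scored semi-quantitatively (− to +++), alongside the differentiation read-outs, against a 0.1% DMSO vehicle control.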

HL-60 [3] = assay: Induction of differentiation of human HL60 cells assessed as increase in CEBPA mRNA expression at 7 uM by QT-PCR analysis; format: functional
Outline: (§3)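 HL-60 cells were treated and CEBPA and CEBPE mRNA levels were measured by quantitative RT-PCR. Results are expressed as fold increase relative to DMSO-treated cells.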

HL-60 [4] = assay: Induction of differentiation of human HL60 cells assessed as morphological changes at 3 uM after 7 days by Wright-Giemsa staining based assay; format: functional; outline: as §1
HL-60 [5] = assay: Induction of differentiation of human HL60 cells assessed as increase in CEBPE mRNA expression at 7 uM by QT-PCR analysis; format: functional; outline: as §3
HL-60 [6] = assay: Induction of differentiation of human HL60 cells assessed as morphological changes at 10 uM after 7 days by Wright-Giemsa staining based assay; format: functional; outline: as §1
HL-60 [7] = assay: Induction of differentiation of human HL60 cells assessed as increase in CD11b positive cells at 7 uM after 7 days by flow cytometric analysis (reference value: 3.94%); format: functional
HL-60 [8] = assay: Induction of differentiation of human HL60 cells assessed as increase in CEBPA mRNA expression at by QT-PCR analysis; format: functional, cell-based; outline: as §3
HL-60 [9] = assay: Induction of apoptosis in human HL60 cells at 3 uM after 7 days; format: functional; outline: as §1
HL-60 [10] = assay: Induction of differentiation of human HL60 cells assessed as morphological changes at 10 uM after 7 days by NBT reduction assay; format: functional; outline: as §1
HL-60 [11] = assay: Induction of differentiation of human HL60 cells assessed as increase in CD11b positive cells at 10 uM after 7 days by flow cytometric analysis (reference value: 3.94%); format: functional
Tubulin = Tubulin (Bos taurus, UniProt Q6B856+Q862L2+Q862F3); assay: Inhibition of bovine brain tubulin polymerization
HL-60 [12] = assay: Cytotoxicity against human HL60 cells assessed as reduction in cell viability at 3 uM; format: functional, cell-based
HL-60 [13] = assay: Induction of differentiation of human HL60 cells assessed as morphological changes at 3 uM after 7 days; format: functional, cell-based
Outline: (§4)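 HL-60 cells were treated with compound, with 0.1% DMSO as vehicle control. Differentiation was judged by Wright-Giemsa morphology and NBT reduction, each scored semi-quantitatively from − through ± to +++.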

HL-60 [14] = assay: Cytotoxicity against human HL60 cells assessed as reduction in cell viability at >3 uM; format: functional, cell-based
HL-60 [15] = assay: Induction of differentiation of human HL60 cells assessed as increase in CEBPA mRNA expression at 10 uM by QT-PCR analysis; format: functional; outline: as §3
HL-60 [16] = assay: Induction of differentiation of human HL60 cells assessed as increase in CEBPE mRNA expression at 10 uM by QT-PCR analysis; format: functional; outline: as §3
L1210 = assay: Cytotoxicity against mouse L1210 cells assessed as reduction in cell viability after 48 hrs by trypan blue staining-based hemocytometric analysis; format: functional; settings: L1210, 48 h
HL-60 [17] = assay: Induction of differentiation of human HL60 cells assessed as increase in CD11b positive cells at 3 uM after 7 days by flow cytometric analysis (reference value: 3.94%); format: functional
HL-60 [18] = assay: Induction of differentiation of human HL60 cells assessed as increase in CEBPE mRNA expression at 3 uM by QT-PCR analysis; format: functional; outline: as §3
HL-60 [19] = assay: Induction of differentiation of human HL60 cells assessed as increase in CD11b positive cells at 5 uM after 7 days by flow cytometric analysis (reference value: 3.94%); format: functional
HL-60 [20] = assay: Induction of differentiation of human HL60 cells assessed as increase in CEBPA mRNA expression at 3 uM by QT-PCR analysis; format: functional; outline: as §3
HL-60 [21] = assay: Induction of differentiation of human HL60 cells assessed as morphological changes at 1 uM after 7 days by Wright-Giemsa staining based assay; format: functional
Outline: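 Compound-treated HL-60 cells were stained with Wright-Giemsa and examined for granulocytic morphology. Scoring was semi-quantitative (− to +++) against a 0.1% DMSO vehicle control.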

HL-60 [22] = assay: Induction of differentiation of human HL60 cells assessed as increase in CD11b positive cells at 1 uM after 7 days by flow cytometric analysis (reference value: 3.94%); format: functional
Outline: (§5)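 HL-60 cells were exposed to compound for 7 days, then stained with APC-conjugated anti-human/mouse CD11b antibody, with rat IgG2b as isotype control. CD11b-positive cells were measured by flow cytometry and reported as percent increase relative to the DMSO vehicle.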

HL-60 [23] = assay: Induction of apoptosis in human HL60 cells at 1 uM after 7 days; format: functional; outline: as §2
HL-60 [24] = assay: Induction of differentiation of human HL60 cells assessed as increase in CEBPA mRNA expression at 1 uM by QT-PCR analysis; format: functional
Outline: (§6)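 HL-60 cells were treated with compound over a time course. CEBPA or CEBPE mRNA levels were measured and expressed as fold increase relative to the DMSO vehicle.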

HL-60 [25] = assay: Induction of differentiation of human HL60 cells assessed as morphological changes at 1 uM after 7 days by NBT reduction assay; format: functional
Outline: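 In compound-treated HL-60 cells, differentiation was read as NBT reduction. Scoring was semi-quantitative (−, ±, + to +++) against a 0.1% DMSO vehicle control.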

HL-60 [26] = assay: Induction of differentiation of human HL60 cells assessed as increase in CD11b positive cells after 7 days by flow cytometric analysis relative to control; format: functional, cell-based; outline: as §5
HL-60 [27] = assay: Cytotoxicity against human HL60 cells assessed as reduction in cell viability at 1 uM; format: functional, cell-based
HL-60 [28] = assay: Induction of differentiation of human HL60 cells assessed as morphological changes at 1 uM after 7 days; format: functional, cell-based; outline: as §4
HL-60 [29] = assay: Induction of differentiation of human HL60 cells assessed as morphological changes at 10 uM after 7 days; format: functional; outline: as §1
HL-60 [30] = assay: Induction of differentiation of human HL60 cells assessed as increase in CEBPE mRNA expression at by QT-PCR analysis; format: functional, cell-based; outline: as §6

`COc1ccccc1-n1c(/C=C/c2ccc([N+](=O)[O-])o2)nc2ccc(F)cc2c1=O` was tested, and the Activity (HL-60 [1]) was 5 - 30%, the Activity (HL-60 [2]) was greater than 60% and the “fold change (FC)” value (HL-60 [3]) was 1.6. For the same compound, the Activity (HL-60 [4]) was 5 - 30%, the “fold change (FC)” value (HL-60 [5]) was 2.6 and the Activity (HL-60 [6]) was 30 - 60%. For the same compound, the Activity (HL-60 [7]) was 89%, the Activity (HL-60 [8]; TDE = time-dependent effect) was “Tde” and the Activity (HL-60 [9]) was 30 - 60%. For the same compound, the Activity (HL-60 [10]) was 30 - 60% and the Activity (HL-60 [11]) was 94.2%.
Compound `Oc1nc(/C=C/c2ccccc2)nc2ccc(Cl)cc12` has an IC50 (Tubulin) of 2.5 µM.
In the case of `O=c1c2sccc2nc(/C=C/c2ccc([N+](=O)[O-])o2)n1-c1cccc(Cl)c1`, the Activity (HL-60 [12]) is reported as “Active”, the Activity (HL-60 [2]) is reported as 5 - 30% and the Activity (HL-60 [13]) is reported as “inactive”. For the same compound, the Activity (HL-60 [14]) was “Active”.
`COc1ccccc1-n1c(/C=C/c2ccc(O)c(O)c2)nc2ccccc2c1=O` was tested, and the Activity (HL-60 [2]) was 5 - 30%, the Activity (HL-60 [6]) was 5 - 30% and the Activity (HL-60 [8]; TDE = time-dependent effect) was “Tde”. The “fold change (FC)” value (HL-60 [15]) was 1.5, the Activity (HL-60 [10]) was 5 - 30% and the “fold change (FC)” value (HL-60 [16]) was 2.1. For the same compound, the Activity (HL-60 [11]) was 25.9 - 51.2%.
For `Cc1cc(-n2c(/C=C/c3ccccc3)nc3ccc(Cl)cc3c2=O)n(-c2ccccc2)n1`, the IC50 (L1210) was 15 µM.
In the case of `O=c1c2cc(F)ccc2nc(/C=C/c2ccc([N+](=O)[O-])o2)n1-c1ccccc1`, the Activity (HL-60 [1]) is reported as 30 - 60%, the Activity (HL-60 [4]) is reported as 30 - 60% and the Activity (HL-60 [8]; TDE = time-dependent effect) is reported as “Tde”. The Activity (HL-60 [9]) was 30 - 60%, the Activity (HL-60 [17]) was 42.2% and the “fold change (FC)” value (HL-60 [18]) was 10.3. The Activity (HL-60 [19]) was 68.6% and the “fold change (FC)” value (HL-60 [20]) was 2.5.
In the case of `O=C(O)c1cccc(-n2c(/C=C/c3ccc([N+](=O)[O-])o3)nc3ccccc3c2=O)c1`, the Activity (HL-60 [6]) is reported as 5 - 30% and the Activity (HL-60 [10]) is reported as 5 - 30%.
For `O=c1c2ccccc2nc(/C=C/c2ccc([N+](=O)[O-])o2)n1-c1ccccc1F`, the Activity (HL-60 [2]) was greater than 60%, the Activity (HL-60 [6]) was 30 - 60% and the Activity (HL-60 [8]; TDE = time-dependent effect) was “Tde”. The “fold change (FC)” value (HL-60 [15]) was 1.8, the Activity (HL-60 [10]) was 30 - 60% and the “fold change (FC)” value (HL-60 [16]) was 6. The Activity (HL-60 [11]) was 59%.
With `COc1cc(/C=C/c2nc3ccccc3c(=O)n2-c2c(Cl)cccc2Cl)ccc1O` the Activity (HL-60 [2]) was 5 - 30%.
For `CC1=C(/C=C/C(C)=C/C=C/C(C)=C/C(=O)O)C(C)(C)CCC1` [TRETINOIN], the Activity (HL-60 [21]) was greater than 60%, the Activity (HL-60 [22]) was 96.4% and the Activity (HL-60 [8]; TDE = time-dependent effect) was “Tde”. For the same compound, the Activity (HL-60 [23]) was greater than 60%, the “fold change (FC)” value (HL-60 [24]) was 3 and the Activity (HL-60 [25]) was greater than 60%.
With `Cc1ccc(-n2c(/C=C/c3ccc([N+](=O)[O-])o3)nc3ccsc3c2=O)cc1` the Activity (HL-60 [2]) was 5 - 30% and the Activity (HL-60 [14]) was “Active”.
With `O=c1[nH]c(/C=C/c2ccc([N+](=O)[O-])o2)nc2ccsc12` the Activity (HL-60 [12]) was “Active”, the Activity (HL-60 [2]) was 5 - 30% and the Activity (HL-60 [26]) was “inactive”. The Activity (HL-60 [8]) was “Active”, the Activity (HL-60 [13]) was “inactive” and the Activity (HL-60 [14]) was “Active”. The Activity (HL-60 [10]) was 5 - 30%.
For `O=c1c2sccc2nc(/C=C/c2ccc([N+](=O)[O-])o2)n1-c1ccccc1Cl`, the Activity (HL-60 [2]) was 5 - 30%, the Activity (HL-60 [26]) was “inactive” and the Activity (HL-60 [27]) was “Active”. For the same compound, the Activity (HL-60 [8]) was “Active”, the Activity (HL-60 [14]) was “Active” and the Activity (HL-60 [28]) was “inactive”. For the same compound, the Activity (HL-60 [10]) was 5 - 30%.
In the case of `C#Cc1ccc(-n2c(/C=C/c3ccc(O)cc3)nc3ccccc3c2=O)cc1`, the Activity (HL-60 [2]) is reported as 5 - 30%, the Activity (HL-60 [6]) is reported as 5 - 30% and the Activity (HL-60 [10]) is reported as 5 - 30%. The Activity (HL-60 [29]) was 5 - 30%.
With `Cc1cc(C#Cc2ccc(C(C)(C)C)cc2)ccc1-n1c(/C=C/c2ccc([N+](=O)[O-])o2)nc2ccccc2c1=O` the Activity (HL-60 [2]) was 5 - 30%, the Activity (HL-60 [26]) was “inactive” and the Activity (HL-60 [6]) was 5 - 30%. For the same compound, the Activity (HL-60 [8]) was “inactive”, the Activity (HL-60 [30]) was “inactive” and the Activity (HL-60 [10]) was 5 - 30%. For the same compound, the Activity (HL-60 [29]) was 5 - 30%.
With `O=c1c2sccc2nc(/C=C/c2ccc([N+](=O)[O-])o2)n1-c1ccc(Cl)cc1` the Activity (HL-60 [12]) was “Active”, the Activity (HL-60 [2]) was 5 - 30% and the Activity (HL-60 [13]) was “inactive”. The Activity (HL-60 [14]) was “Active”.
